Key:
[1] = target: Focal adhesion kinase 1 (Homo sapiens) (UniProt Q05397); experiment: Inhibition of recombinant GST-tagged full length human FAK expressed in baculovirus expression system at 1 uM measured by select screen assay
Procedure, shortened: (§1)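 Single-concentration profiling at 1.0 µM in a 28-kinase SelectScreen panel; percent inhibition reported.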

[2] = target: Tyrosine-protein kinase JAK2 (Homo sapiens) (UniProt O60674); experiment: Inhibition of recombinant GST-tagged human JAK2 expressed in baculovirus expression system at 1 uM measured by select screen assay relative to control; procedure, shortened: as §1
Chain of Tyrosine-protein kinase JAK2 (Homo sapiens) (O60674 whole entry, the tested form may be a part): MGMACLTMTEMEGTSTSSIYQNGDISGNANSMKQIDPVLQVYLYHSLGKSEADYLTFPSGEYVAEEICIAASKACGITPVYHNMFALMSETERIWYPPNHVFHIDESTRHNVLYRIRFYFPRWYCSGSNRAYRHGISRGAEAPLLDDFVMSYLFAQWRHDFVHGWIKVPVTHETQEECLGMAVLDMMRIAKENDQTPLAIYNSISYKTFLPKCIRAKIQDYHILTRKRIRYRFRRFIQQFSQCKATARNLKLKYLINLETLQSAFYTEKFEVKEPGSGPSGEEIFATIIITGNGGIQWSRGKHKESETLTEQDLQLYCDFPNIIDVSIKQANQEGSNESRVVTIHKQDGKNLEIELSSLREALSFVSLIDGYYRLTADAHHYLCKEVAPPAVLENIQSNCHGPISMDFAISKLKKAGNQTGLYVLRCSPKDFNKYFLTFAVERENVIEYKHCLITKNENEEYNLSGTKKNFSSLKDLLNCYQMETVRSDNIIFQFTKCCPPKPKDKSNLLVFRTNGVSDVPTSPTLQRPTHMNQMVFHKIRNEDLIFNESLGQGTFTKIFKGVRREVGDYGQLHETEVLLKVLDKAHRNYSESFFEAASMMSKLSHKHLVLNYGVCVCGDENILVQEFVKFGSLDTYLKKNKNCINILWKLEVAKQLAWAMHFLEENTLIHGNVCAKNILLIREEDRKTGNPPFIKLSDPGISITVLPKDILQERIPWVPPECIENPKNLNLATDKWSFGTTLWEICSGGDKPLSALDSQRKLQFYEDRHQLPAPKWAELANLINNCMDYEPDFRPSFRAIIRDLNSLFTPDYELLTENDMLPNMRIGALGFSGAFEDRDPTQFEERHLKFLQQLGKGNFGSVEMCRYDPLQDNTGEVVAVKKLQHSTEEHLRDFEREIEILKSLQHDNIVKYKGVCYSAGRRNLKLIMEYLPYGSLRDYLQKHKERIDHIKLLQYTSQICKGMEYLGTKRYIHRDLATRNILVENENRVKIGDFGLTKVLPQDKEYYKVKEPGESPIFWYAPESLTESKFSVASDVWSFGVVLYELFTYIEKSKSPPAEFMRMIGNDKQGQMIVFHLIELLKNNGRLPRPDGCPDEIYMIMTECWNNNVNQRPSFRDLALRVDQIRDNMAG

[3] = target: High affinity nerve growth factor receptor (Homo sapiens, UniProt P04629); experiment: Inhibition of N-terminal GST-tagged human TRKA (436 to 790 residues) expressed in baculovirus infected Sf21 cells using TK as substrate in presence of ATP measured after 30 mins by HTRF assay
Chain of High affinity nerve growth factor receptor (P04629 whole entry, the tested form may be a part): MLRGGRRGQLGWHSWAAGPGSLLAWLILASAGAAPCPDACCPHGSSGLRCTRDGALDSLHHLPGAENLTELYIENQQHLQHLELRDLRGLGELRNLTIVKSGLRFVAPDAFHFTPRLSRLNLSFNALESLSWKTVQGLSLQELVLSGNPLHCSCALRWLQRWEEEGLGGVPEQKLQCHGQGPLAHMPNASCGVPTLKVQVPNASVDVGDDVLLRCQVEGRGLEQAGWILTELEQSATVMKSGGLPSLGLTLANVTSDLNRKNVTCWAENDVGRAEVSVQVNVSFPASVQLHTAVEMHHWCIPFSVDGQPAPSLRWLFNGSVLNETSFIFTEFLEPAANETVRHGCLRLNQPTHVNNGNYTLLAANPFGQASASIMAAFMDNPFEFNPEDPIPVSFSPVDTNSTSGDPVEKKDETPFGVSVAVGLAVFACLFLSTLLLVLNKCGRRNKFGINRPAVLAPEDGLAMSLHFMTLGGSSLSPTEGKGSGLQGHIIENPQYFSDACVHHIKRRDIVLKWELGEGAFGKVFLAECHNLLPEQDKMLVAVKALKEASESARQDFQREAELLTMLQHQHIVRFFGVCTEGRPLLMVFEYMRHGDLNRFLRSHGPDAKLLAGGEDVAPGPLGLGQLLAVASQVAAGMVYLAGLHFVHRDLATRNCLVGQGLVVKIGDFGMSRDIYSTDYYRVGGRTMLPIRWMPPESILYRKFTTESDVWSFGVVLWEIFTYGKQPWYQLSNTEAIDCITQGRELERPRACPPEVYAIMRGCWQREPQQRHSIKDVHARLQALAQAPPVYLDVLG

KM12 [4] = experiment: Induction of apoptosis in human KM12 cells assessed as late apoptotic cells at 62.5 nM measured after 48 hrs by AnnexinV-FITC/PI staining based flowcytometry assay relative to control; type: functional
Procedure, shortened: (§2)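 They were detached with trypsin, washed twice in PBS, and 10^5 cells were suspended in Annexin V binding buffer. Cells were stained with FITC-Annexin V and PI for 10 min at room temperature in the dark, diluted with PBS and analysed by flow cytometry.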

KM12 [5] = experiment: Induction of apoptosis in human KM12 cells assessed as viable cells at 125 nM measured after 48 hrs by AnnexinV-FITC/PI staining based flowcytometry assay relative to control; type: functional; details: read-out: Activity
Procedure, shortened: (§3)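 10^5 cells in Annexin V binding buffer stained with FITC-Annexin V and PI for 10 min at room temperature in the dark, diluted with PBS and analysed by flow cytometry (FITC 494/518 nm, PI 535/617 nm).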

KM12 [6] = experiment: Induction of apoptosis in human KM12 cells assessed as viable cells at 250 nM measured after 48 hrs by AnnexinV-FITC/PI staining based flowcytometry assay relative to control; type: functional; details: read-out: Activity; procedure, shortened: as §3
KM12 [7] = experiment: Induction of apoptosis in human KM12 cells assessed as early apoptotic cells at 250 nM measured after 48 hrs by AnnexinV-FITC/PI staining based flowcytometry assay relative to control; type: functional; procedure, shortened: as §2
KM12 [8] = experiment: Induction of apoptosis in human KM12 cells assessed as necrotic cells at 250 nM measured after 48 hrs by AnnexinV-FITC/PI staining based flowcytometry assay relative to control; type: functional; procedure, shortened: as §3
KM12 [9] = experiment: Induction of apoptosis in human KM12 cells assessed as early apoptotic cells at 500 nM measured after 48 hrs by AnnexinV-FITC/PI staining based flowcytometry assay relative to control; type: functional; procedure, shortened: as §2
KM12 [10] = experiment: Induction of apoptosis in human KM12 cells assessed as viable cells at 1000 nM measured after 48 hrs by AnnexinV-FITC/PI staining based flowcytometry assay relative to control; type: functional; details: read-out: Activity; procedure, shortened: as §3
KM12 [11] = experiment: Induction of apoptosis in human KM12 cells assessed as late apoptotic cells at 1000 nM measured after 48 hrs by AnnexinV-FITC/PI staining based flowcytometry assay relative to control; type: functional; procedure, shortened: as §2
KM12 [12] = experiment: Induction of apoptosis in human KM12 cells assessed as necrotic cells at 1000 nM measured after 48 hrs by AnnexinV-FITC/PI staining based flowcytometry assay relative to control; type: functional; procedure, shortened: as §2
KM12 [13] = experiment: Cell cycle arrest in human KM12 cells assessed as accumulation of cells at G1 phase at 125 nM measured after 48 hrs by AnnexinV-FITC/PI staining based flowcytometry method relative to control; type: functional
KM12 [14] = experiment: Cell cycle arrest in human KM12 cells assessed as accumulation of cells at greater G1 phase at 250 nM measured after 48 hrs by AnnexinV-FITC/PI staining based flowcytometry method relative to control; type: functional
KM12 [15] = experiment: Cell cycle arrest in human KM12 cells assessed as accumulation of cells at greater G1 phase at 500 nM measured after 48 hrs by AnnexinV-FITC/PI staining based flowcytometry method relative to control; type: functional
KM12 [16] = experiment: Cell cycle arrest in human KM12 cells assessed as accumulation of cells at S phase at 1000 nM measured after 48 hrs by AnnexinV-FITC/PI staining based flowcytometry method relative to control; type: functional
[17] = target: NT-3 growth factor receptor (Homo sapiens, UniProt Q16288); experiment: Inhibition of recombinant His-tagged human TRKC expressed in baculovirus expression system at 1 uM measured by select screen assay relative to control; procedure, shortened: as §1
Chain of NT-3 growth factor receptor (Q16288 32-839 limits assumed): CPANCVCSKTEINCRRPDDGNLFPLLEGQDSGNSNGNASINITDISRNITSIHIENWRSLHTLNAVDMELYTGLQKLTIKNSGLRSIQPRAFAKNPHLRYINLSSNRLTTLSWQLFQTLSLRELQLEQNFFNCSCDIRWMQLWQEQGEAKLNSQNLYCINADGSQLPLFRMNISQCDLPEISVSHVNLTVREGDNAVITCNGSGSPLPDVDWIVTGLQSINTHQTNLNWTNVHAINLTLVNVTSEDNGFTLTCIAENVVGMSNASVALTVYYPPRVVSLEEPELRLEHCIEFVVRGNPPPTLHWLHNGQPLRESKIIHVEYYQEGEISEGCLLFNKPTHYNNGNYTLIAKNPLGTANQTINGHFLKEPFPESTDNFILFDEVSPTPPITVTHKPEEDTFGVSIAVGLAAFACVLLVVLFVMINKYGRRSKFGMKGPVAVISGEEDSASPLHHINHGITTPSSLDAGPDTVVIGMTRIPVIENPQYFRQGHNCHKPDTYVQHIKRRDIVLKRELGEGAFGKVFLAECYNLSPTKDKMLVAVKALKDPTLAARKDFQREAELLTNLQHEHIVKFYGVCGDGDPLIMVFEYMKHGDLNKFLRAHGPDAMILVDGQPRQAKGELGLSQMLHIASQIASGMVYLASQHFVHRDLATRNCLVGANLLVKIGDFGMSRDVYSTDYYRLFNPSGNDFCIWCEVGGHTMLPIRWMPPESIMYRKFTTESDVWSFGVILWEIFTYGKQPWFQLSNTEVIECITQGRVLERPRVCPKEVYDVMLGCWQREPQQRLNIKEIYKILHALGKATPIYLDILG

[18] = target: Maternal embryonic leucine zipper kinase (Homo sapiens) (UniProt Q14680); experiment: Inhibition of recombinant GST-tagged human MELK expressed in baculovirus expression system at 1 uM measured by select screen assay relative to control; procedure, shortened: as §1
Chain of Maternal embryonic leucine zipper kinase (Homo sapiens) (Q14680 whole entry, looked up): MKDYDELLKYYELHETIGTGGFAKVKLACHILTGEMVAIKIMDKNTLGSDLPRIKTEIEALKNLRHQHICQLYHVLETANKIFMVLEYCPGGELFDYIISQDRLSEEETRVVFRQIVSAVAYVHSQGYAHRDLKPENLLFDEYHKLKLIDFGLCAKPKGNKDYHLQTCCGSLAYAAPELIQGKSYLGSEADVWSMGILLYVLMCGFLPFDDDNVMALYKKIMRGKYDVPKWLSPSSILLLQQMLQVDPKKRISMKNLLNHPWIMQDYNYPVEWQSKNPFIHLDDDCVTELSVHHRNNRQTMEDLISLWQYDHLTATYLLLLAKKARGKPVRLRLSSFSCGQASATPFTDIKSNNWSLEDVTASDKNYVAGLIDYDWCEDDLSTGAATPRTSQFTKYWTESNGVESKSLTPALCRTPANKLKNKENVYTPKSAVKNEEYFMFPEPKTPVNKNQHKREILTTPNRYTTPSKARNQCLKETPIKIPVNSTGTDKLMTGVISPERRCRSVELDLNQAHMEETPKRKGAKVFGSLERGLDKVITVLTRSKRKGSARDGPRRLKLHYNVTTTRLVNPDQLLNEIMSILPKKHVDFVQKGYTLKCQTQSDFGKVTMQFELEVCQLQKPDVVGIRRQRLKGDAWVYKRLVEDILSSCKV

[19] = target: RAF proto-oncogene serine/threonine-protein kinase (Homo sapiens) (UniProt P04049); experiment: Inhibition of recombinant GST-tagged human RAF1 expressed in baculovirus expression system at 1 uM measured by select screen assay relative to control; procedure, shortened: as §1
[20] = target: Serine/threonine-protein kinase PAK 1 (Homo sapiens) (UniProt Q13153); experiment: Inhibition of recombinant GST-tagged human full length PAK1 expressed in baculovirus expression system at 1 uM measured by select screen assay relative to control; procedure, shortened: as §1
[21] = target: Protein kinase C alpha type (Homo sapiens) (UniProt P17252); experiment: Inhibition of recombinant GST-tagged human full length PRKCA expressed in insect expression system at 1 uM measured by select screen assay relative to control; procedure, shortened: as §1
[22] = Clearance in human liver assessed as half life at 100 uM measured after 60 mins by LC-MS/MS analysis; type: ADME, Microsome; details: microsomes, 1 h
Procedure, shortened: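 Pooled human liver microsomes were diluted to 0.59 mg/mL (working solution) in 100 mM potassium phosphate buffer and pre-warmed at 37 °C. Compound was added from a 100 µM working solution, with NADPH cofactor prepared in 10 mM MgCl2. Incubation ran at 37 °C for 60 min. Aliquots were quenched at 5, 15, 30, 45 and 60 min. A control without NADPH was run in buffer. Samples were analysed by LC-MS/MS.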

CYP2C19 = CYP2C19 (Homo sapiens, UniProt P33261); experiment: Inhibition of CYP2C19 in human liver microsomes at 10 uM preincubated for 10 mins followed by addition of NADPH and measured after 15 mins by LC-MS/MS analysis; type: ADME; details: time 25 min
Chain of CYP2C19 (P33261 whole entry): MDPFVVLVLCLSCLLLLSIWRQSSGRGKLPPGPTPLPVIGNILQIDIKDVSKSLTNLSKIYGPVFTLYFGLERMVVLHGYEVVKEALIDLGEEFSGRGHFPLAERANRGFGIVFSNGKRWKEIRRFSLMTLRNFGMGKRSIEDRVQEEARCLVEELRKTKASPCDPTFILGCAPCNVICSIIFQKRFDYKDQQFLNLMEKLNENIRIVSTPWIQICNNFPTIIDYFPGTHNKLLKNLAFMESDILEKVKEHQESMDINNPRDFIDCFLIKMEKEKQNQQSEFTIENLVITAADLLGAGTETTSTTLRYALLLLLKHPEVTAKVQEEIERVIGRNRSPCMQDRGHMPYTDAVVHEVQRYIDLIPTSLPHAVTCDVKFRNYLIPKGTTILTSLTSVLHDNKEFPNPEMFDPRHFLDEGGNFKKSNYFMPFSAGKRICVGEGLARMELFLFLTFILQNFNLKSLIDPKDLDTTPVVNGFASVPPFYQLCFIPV
Procedure, shortened: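 Pooled human liver microsomes (0.253 mg/mL) with test compound at 10 µM and probe substrates: phenacetin (CYP1A2), diclofenac (CYP2C9), S-mephenytoin (CYP2C19), dextromethorphan (CYP2D6), midazolam (CYP3A4). 10 min preincubation at 37 °C, NADPH-regenerating system added, 15 min at 37 °C. Stopped with cold acetonitrile containing tolbutamide/labetalol internal standards, centrifuged, supernatant read by LC-MS/MS; % inhibition.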

[23] = Clearance in Sprague dawley rat at 1 mg/kg, iv; type: ADME, organism-based; details: in vivo
Procedure, shortened: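 Blood was collected into heparin tubes at specified time points and centrifuged at once (4 °C, 4000 rpm, 20 min). Plasma levels were quantified by LC-MS/MS. Parameters came from noncompartmental analysis.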

[24] = Oral bioavailability in Sprague dawley rat at 3 mg/kg; type: ADME, organism-based; details: in vivo
Procedure, shortened: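 Male-unspecified SD rats, n = 3 per group, single i.v. dose 1 mg/kg or oral 3 mg/kg. Blood drawn into heparin tubes at set times, centrifuged at 4 °C, plasma quantified by LC-MS/MS; noncompartmental parameters fitted.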

## CN1CCN(c2ccc(C(=O)Nc3n[nH]c4c3CN(Cc3cc(F)cc(F)c3)C4(C)C)cc2)CC1
[1]
  inhibition: 51%
[2]
  inhibition: 76%
[3]
  IC50: 17 nM
KM12 [4]
  Activity: 9.89%
KM12 [5]
  viability at 0.125 µM: 63.5%
KM12 [6]
  viability at 0.25 µM: 30.2%
KM12 [7]
  Activity: 32.95%
KM12 [8]
  Activity: 0.04%
KM12 [9]
  Activity: 35.84%
KM12 [10]
  viability at 1 µM: 23.7%
KM12 [11]
  Activity: 39.95%
KM12 [12]
  Activity: 0.04%
KM12 [13]
  Activity: 56.6%
KM12 [14]
  Activity: 1.26%
KM12 [15]
  Activity: 1.57%
KM12 [16]
  Activity: 7.22%
[17]
  inhibition: 99%
[18]
  inhibition: 22%
[19]
  inhibition: 11%
[20]
  inhibition: 3%
[21]
  inhibition: 3%
[22]
  CLH: 42.1 µL/min/mg
CYP2C19
  inhibition at 0.25 h, 10 µM: 11.5%
[23]
  clearance: 8.08 mL/min/kg
[24]
  bioavailability: 44.3%
